# Test results taken from ChEMBL document CHEMBL4513216, “Probing the Open Global Health Chemical Diversity Library for Multistage-Active Starting Points for Next-Generation Antimalarials” (ACS Infect Dis, 2020).
# Assay: Toxicity liver stage against HepG2, at 10uM
# Format: cell-based
# Design: test concentration 10 uM, cell line HepG2-A16-CD81EGFP
# Settings: human, HepG2-A16-CD81EGFP cells; read-out: INHIBITION
# Procedure, shortened: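 Uninfected HepG2-A16-CD81EGFP cells, 3 × 10^3 per well, 1536-well, plated on prespotted compound at 10 μM final, parasite-free screening media added to match infected plates; puromycin 10 μM positive, DMSO 0.5% negative; run in parallel with 48 h PbLuc assay at 37 °C, 5% CO2; viability by CellTiter-Glo luminescence, normalized to controls.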
row,Structure (SMILES),cytotoxicity at 10 µM [%]
1,CC(C)(C)NC(=O)c1ccc(COCC(F)(F)F)o1,-0.585
2,Cc1c(CN2CCCCC2)c(O)n(CCCO)c(=O)c1C#N,-5.03
3,Fc1ccc(OCc2nnc([C@H]3CCN(Cc4ccncc4)C3)o2)cc1,-1.81
4,CCCNC(=O)C[C@@H]1CCN(C(=O)c2cccnc2)C[C@@H]1CC,-0.171
5,CCC(CC)C(=O)n1ccn(S(=O)(=O)c2ccc(C)cc2)c1=O,11.5
6,Cc1ccc(C)c(-n2ncc(C(=O)NCC3COC(C)(C)O3)c2N)c1 (stereo not given),-4.06
7,COc1coc(C(=O)Nc2ccncc2)cc1=O,-14.4
8,O=C1CCSCC(C(=O)NCc2nc(-c3ccccc3)no2)N1 (stereo not given),-4.66
9,CN(C)C(=O)[C@H]1CC[C@@H]2[C@@H](CCN2C(=O)N(C)C)O1,20.3
10,COc1ncccc1CN1CC[C@H]2O[C@H](c3nnc(C)o3)CC[C@H]21,15.1
11,CN1C(=O)C2(CCN(C(=O)c3cccnc3)CC2)c2cccc(F)c21,-1.06
12,C1CC(CN2CC[C@@H]3O[C@@H](c4nnc(C5CC5)o4)C[C@H]3C2)CCO1,5.35
13,CC[C@@H]1N(Cc2ccccn2)CCC[C@]12CCC(=O)N2CCOC,8.01
14,CN(C)C(=O)C1OC2(CCN(C(=O)N(C)C)CC2)c2ccccc21 (stereo not given),8.04
15,Cc1cc(C)c(C#N)c(N2CCC(Cc3ccccc3)CC2)n1,-11.8
16,O=S(=O)(NCC1(O)CCOc2ccccc21)c1cccs1 (stereo not given),-16.8
17,O=C(COCC(=O)N1CCCCCC1)NCc1cccc(Br)c1,1.47
18,COc1ccc(-c2cc(C(=O)N3N=C(C)CC3(O)C(F)(F)F)[nH]n2)cc1 (stereo not given),1.36
19,O=C(O)C1CCCN1c1nc(C2CC2)cc(C(F)(F)F)n1 (stereo not given),7.55
20,NC(=O)c1cnn2c(C3CCN(CCO)CC3)ccnc12,0.695
21,CCN(Cc1ccncc1)CC1(C)Cc2c(N)nc(N)nc2O1 (stereo not given),2.15
22,CS(=O)(=O)N1CC2(CCN(Cc3ccccn3)C2)Cc2ccccc21 (stereo not given),8.08

row,Structure (SMILES),cytotoxicity at 10 µM [%]
1,O=C(O)c1cc(Br)cnc1OCC1CC1,6.43
2,CCc1ccccc1OCC(=O)Nc1ccnc(OCCN(C)C)c1,17.8
3,COc1ccc(CNC(c2cccc(F)c2)c2cnn(C)c2)cc1 (stereo not given),4.91
4,COC(=O)c1ncccc1N1CCN(C(=O)CN2CCOCC2)CC1,16.7
5,O=C(C(c1ccccc1)S(=O)(=O)c1ccccn1)N1CCCC1 (stereo not given),7.27
6,CC(C(=O)NC1CCCC1)S(=O)(=O)Cc1noc(C(C)(C)C)n1 (stereo not given),-9.41
7,COc1ccncc1NC(=O)C1(c2ccccc2)CC1,2.72
8,Cc1cc(C(=O)N(C)CCN(C)C(=O)OC(C)(C)C)oc1C,3.51
9,Cc1ccc(CC(NC(=O)CN(C)C2CC2)c2ccccn2)cc1 (stereo not given),5.33
10,O=S(=O)(Cc1nc(C2CC2)no1)c1cc(F)ccc1F,7.81
11,CCOc1ncccc1CNS(=O)(=O)c1ccc2c(c1)CCO2,7.95
12,CC(C)Cn1ncc(C(=O)O)c1C1CC1,-14
13,CCc1ccc(C(COC)NC(=O)c2ccc(F)c(NC(C)=O)c2)o1 (stereo not given),-11.1
14,CC(=O)N(Cc1ncc(C)o1)C1CCN(Cc2cnc(C)s2)C1 (stereo not given),5.42
15,COc1cc(CN(C)C(=O)NC2CC2)ccc1SC,-8.01
16,COc1cc(CN(C)C(=O)NCC(=O)NC(C)C)ccc1SC,-15.5
17,CCC(C)NC(=O)NCCC(=O)N1CCN(c2ccccn2)CC1 (stereo not given),4.22
18,COc1cccc(S(=O)(=O)CCNC(C)Cn2cccn2)c1 (stereo not given),-3.34
19,Cc1cc(C(C)NC(=O)CCn2nnc3ccccc3c2=O)c(C)o1 (stereo not given),3.81
20,O=C(NCCCOCC1CC1)Nc1ccc(F)cc1,3.09
21,CCOCCNC(=O)c1ccc(OC)cc1I,6.53
22,COCCC1(CNC(=O)NCC2CCCS2)CCCC1 (stereo not given),0.96

row,Structure (SMILES),cytotoxicity at 10 µM [%]
1,O=c1cc(CNCc2ccc3c(c2)OCO3)nc2ccccn12,-6.17
2,CCOCCn1nnc(C2(NC(=O)c3ccccc3)CCCC2)n1,21.9
3,Cc1ccc(S(=O)(=O)NCCNC(=O)c2ccoc2)cc1F,-5.69
4,Cc1cc(C)n(CC(=O)N2CCC(c3nc(C)no3)CC2)n1,1.2
5,CCOC(=O)c1c(NC(=O)CN2CCN(C(C)=O)CC2)sc2c1CCC2,-5.33
6,CC(C1CC1)N(C(=O)NCCCn1nc2ccccn2c1=O)C1CC1 (stereo not given),-21.4
7,O=C(c1cscn1)N1CCC[C@]2(C[C@H](OCC3CC3)CO2)C1,-2.86
8,COc1ccccc1CN1CCC2(CC1)CC(Oc1ccccn1)CO2 (stereo not given),-1.96
9,O=C(c1ccc(-c2ccsc2)nc1)N1CCCN(C2CCCCC2)CC1,6.67
10,COc1ccccc1OC1CN(Cc2ccc(C(=O)O)cc2)C1,-8.98
11,CN1CC2(CCN(C(=O)c3cc(-n4cccn4)ccc3Cl)CC2)OC1=O,2.3
12,Cc1ncsc1CCC(=O)N(C)Cc1nc2ccccc2n1C,-143
13,Cn1nccc1C(=O)N1CCN(C(=O)C2CC2)[C@@H]2CS(=O)(=O)C[C@@H]21,3.11
14,O=C(O)[C@H]1C[C@H](C(=O)NC2CC2)CN(Cc2ccc(-c3cc[nH]n3)s2)C1,2.89
15,COc1cccc2c1OCC(Cc1cnc(N)c(C)c1)C2 (stereo not given),3.36
16,Cc1nc2c(c(=O)n1C)CCN(C(=O)CCc1ccccc1O)CC2,0.53
17,CCn1nc(CC(C)C)cc1C(=O)N1CCCC(C#N)C1 (stereo not given),-8.2
18,Cc1nc(C(=O)N(Cc2c(C)nn(C)c2C)C(C)C)cs1,3.57
19,Cc1nc(C)n(CC(C)C(=O)N2CCC(CN3CCOCC3)CC2)n1 (stereo not given),0.635
20,CC(C)c1nccn1C(C)C(=O)NC1CCN(S(C)(=O)=O)CC1 (stereo not given),-2.86
21,CC(C)[C@@H]1CN(CCOc2ccc(Cl)cc2)C[C@H]1NS(C)(=O)=O,-52.4
22,COCc1noc(CN2C(=O)OC[C@@H]2C(C)C)n1,-11.8

row,Structure (SMILES),cytotoxicity at 10 µM [%]
1,O=C(Cc1c[nH]c2ccccc12)NCC1CCN(Cc2c[nH]cn2)C1 (stereo not given),2.34
2,Cc1nc[nH]c1CN1CCN(C(=O)C2(C)CC2)[C@H]2CS(=O)(=O)C[C@H]21,-4.76
3,CCc1cnc(N)nc1NCCCn1nc(C)nc1C,-1.37
4,CCCNS(=O)(=O)c1ccc2[nH]c(=O)cc(C)c2c1,-3.37
5,CN1Cc2ccccc2CC1C(=O)N1CCN(CCS(C)(=O)=O)CC1 (stereo not given),15.1
6,COCCCC1(CO)CCCN(CCc2ccccc2)C1 (stereo not given),-9.99
7,CCn1nccc1C(=O)NC(Cn1cccn1)C(C)(C)C (stereo not given),-9.24
8,O=C(c1cc[nH]n1)N1CCCC(c2cccc(-n3ccnc3)n2)C1 (stereo not given),6.88
9,CCc1ccsc1C(=O)NCCn1nc2ccccn2c1=O,-12.2
10,Cc1cc(NC(=O)CN2CCN(c3nccs3)C(C)C2)on1 (stereo not given),-5.35
11,Cc1n[nH]c(C)c1NC(=O)CN1CCN(c2nccs2)C(C)C1 (stereo not given),-17.6
12,O=C(CCCOc1ccccc1)N1CCCC(n2cncn2)C1 (stereo not given),-8.57
13,CCCNC(=O)CCOc1cccc(F)c1,4.75
14,Cc1nc(C2CCCN(C(=O)c3c[nH]c(C(C)C)n3)C2)no1 (stereo not given),-7.52
15,NC(=O)C1CCN(C(=O)CCCc2nnc(-c3ccccc3)o2)C1 (stereo not given),-19.8
16,Cc1ncsc1C(=O)NC1CCN(CCC#N)CC1,-8.87
17,Cc1nnc(NC(=O)CN2CCc3c(nc(C4CC4)n3C)C2)s1,-8.51
18,O=C(NCCOCC(F)(F)F)c1ccc(-c2ccccc2)[nH]c1=O,-13.9
19,CC(C)c1nccn1C1CCCN(C(=O)C2=NN(C)C(=O)CC2)C1 (stereo not given),-24.6
20,CC(Cn1cccn1)NC(=O)N1CCCN(Cc2cccs2)CC1 (stereo not given),-13.5
21,COc1ccc(NC(=O)N2CCCC2c2ccncc2)cn1 (stereo not given),0.165
22,Cc1nn(C)c(N2CCOCC2)c1CNC(c1cccs1)C(C)C (stereo not given),-2.53

row,Structure (SMILES),cytotoxicity at 10 µM [%]
1,CC(C)Oc1cccc(CNC(=O)NC(C)(C(=O)O)c2ccco2)c1 (stereo not given),-2.77
2,CCCNC(=O)CN1CCC(C(=O)Nc2cnn(CC)c2)CC1,-2.04
3,Cc1cc(C)n(CC2CCCN2C(=O)c2cnn(C)c2C2CC2)n1 (stereo not given),-0.489
4,COc1cc(CNC(=O)CNc2cc(Cl)ccc2OC)ccn1,-8.92
5,FC(F)(F)Cn1ccnc1CN1CCCC1c1noc(C2CC2)n1 (stereo not given),1.78
6,CN(Cc1nnc(C2CC2)o1)C1CCN(CCCc2cnn(C)c2)C1 (stereo not given),5.27
7,COCc1nc(C(=O)N2CCCC2c2ccccc2C)cs1 (stereo not given),4.28
8,Cc1cnn(CCC(=O)N2CCN(c3ncccc3Cl)CC2)c1,2.41
9,CC(O)CN1CCC(CNCc2cccc(Br)c2)CC1 (stereo not given),-12.1
10,CN(C)C(=O)c1ccc(CNC(=O)NCCN(C)C2CCCC2)cc1,-5.58
11,COCCc1noc(CN2CCOC(Cn3nc(C)cc3C)C2)n1 (stereo not given),-6.66
12,Cc1ncsc1C(=O)N1CCCN(Cc2cscn2)CC1,-9.67
13,COc1cccc(CCC(=O)N2CCC[C@@H](N)[C@@H]2c2ccccc2F)c1,8.3
14,CCOc1ccc(C(=O)N2CCN(c3nccn3C)CC2)cc1,5.89
15,Cn1cc(CN2CCn3cc(CNC(=O)C4CCC4)nc3C2)cn1,-6.66
16,Fc1cccnc1O[C@@H]1CN(Cc2ccccn2)[C@@H]2CCCO[C@@H]21,1.71
17,Cc1ncnc2c1CCN(C(=O)Cc1ccccn1)CC2,8.12
18,COc1nn(C)c2c1CCCN(C(=O)c1ccc3ccccc3n1)C2,13.7
19,CN1CCC2(CC1)C(=O)N(CC1CC1)c1ccccc12,3.21
20,O=C(C1CCOCC1)N1CCO[C@H]2[C@H](OCc3ccncc3)CC[C@@H]21,-2.53
21,CN(C)C(=O)[C@H]1CC[C@@H]2[C@@H](CCN2Cc2ccccn2)O1,3.21
22,O=c1[nH]c2cn(-c3ccccc3)c(=O)n2[nH]1,-11.5
